# Test results published in ChEMBL document CHEMBL1165996, “Terpenoids from Salvia trijuga” (J Nat Prod, 2010).
# Legend:
# Assay type in all cases: functional, cell-based
# [1] = tested on: A549; test: Cytotoxicity against human A549 cells after 48 hrs by MTT assay; conditions: A549, 48 h
# Summary of the method: (§1)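 Cells seeded in 96-well plates 12 h before dosing, then continuously exposed to a range of compound concentrations for 48 h. MTT added for a further 4 h, then 20% SDS added and left 12 h at room temperature. OD read at 595 nm. IC50 calculated by the Reed and Muench method.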
# [2] = tested on: HL-60; test: Cytotoxicity against human HL60 cells after 48 hrs by MTT assay; conditions: HL-60, 48 h; summary of the method: as §1
# [3] = tested on: SMMC-7721; test: Cytotoxicity against human SMMC7721 cells after 48 hrs by MTT assay; conditions: SMMC-7721, 48 h; summary of the method: as §1
# [4] = tested on: MCF7; test: Cytotoxicity against human MCF7 cells after 48 hrs by MTT assay; conditions: MCF7, 48 h; summary of the method: as §1
# [5] = tested on: SW480; test: Cytotoxicity against human SW480 cells after 48 hrs by MTT assay; conditions: SW480, 48 h; summary of the method: as §1
Compound,IC50 [1],IC50 [2],IC50 [3],IC50 [4],IC50 [5]
C[C@@H]1CC[C@]2(C(=O)O)CC[C@]3(C)C(=CC[C@@H]4[C@@]5(C)C(CO)=CC(C)(C)[C@@H]5CC[C@]43C)[C@@H]2[C@]1(C)O [HYPTASIENIC ACID],24.7 µM,15.5 µM,21 µM,> 40 µM,10.9 µM
C/C=C(\C)C(=O)O[C@@H]1C/C(C)=C/CC[C@@]2(C)O[C@@H]2[C@@H](OC(=O)C(C)C(C)OC(C)=O)[C@H]1C(C)C (stereo not given in full) [TRIJUGIN I],> 40 µM,17.1 µM,34 µM,> 40 µM,24.9 µM
